Measurements from ChEMBL document CHEMBL4699419, “Antileishmanial assessment of isoxazole derivatives against L. donovani” (RSC Med Chem, 2020).
Activity calls are given as the source filed them. The rule behind the calls is not given here.

Experiments:
[1] = system: Leishmania donovani; experiment: Antileishmanial activity against late log phase promastigote stage of Leishmania donovani MHOM/IN/80/Dd8 harboring luciferase reporter gene incubated for 72 hrs by Steady-Glo luminescence assay; type: functional, organism-based; conditions: Leishmania donovani, MHOM/IN/80/Dd8, 72 h; read-out: IC50
How it was run: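 Luciferase-transfected promastigotes kept at 25 ± 1 °C in medium 199 + 10% heat-inactivated FCS + G418 (20 μg ml–1). Late-log cells (5 × 10^5 per well) grown 72 h with graded compound concentrations from DMSO, DMSO dilution controls. Aliquot mixed 1:1 with Steady-Glo, luminescence (RLU) read; % inhibition vs control. IC50 by Probit regression, three independent experiments.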

[2] = Selectivity index, ratio of CC50 for mouse J774.A1 cells to IC50 for amastigote form of Leishmania donovani MHOM/IN/80/Dd8; type: toxicity; conditions: read-out: Ratio CC50/IC50
How it was run: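 Macrophages infected at a 1:10 ratio with stationary promastigotes, then treated 72 h at 37 °C; luminescence read with Steady-Glo. IC50 values from probit analysis.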

[3] = system: Leishmania donovani; experiment: (§1) Antileishmanial activity against Leishmania donovani amastigotes infected in golden hamster assessed as reduction in parasite burden in spleen at 30 mg/kg, po initiated after 2 days of pre-treatment biopsy administered for 5 days and measured on day 7 by giemsa staining based assay relative to control; type: functional; conditions: 168 h, time 7 day
How it was run: (§2)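 Male inbred golden hamsters, 40–45 g, infected with L. donovani. Animals with +1 infection on pre-treatment spleen biopsy (5–15 amastigotes/100 spleen cell nuclei) randomized, five per group. Oral dosing in 5% carboxymethyl cellulose vehicle began 2 days after biopsy and ran 5 consecutive days; vehicle-only infected controls. Giemsa-stained spleen biopsies taken on day 7 or 28 after the last dose; PI = 100 – [ANAT × 100/(INAT × TIUC)].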

[4] = system: Leishmania donovani; experiment: as §1, with “28” for “7”; type: functional; conditions: 672 h, time 28 day; how it was run: as §2
[5] = Cytotoxicity against mouse J774A1 cells assessed as reduction in cell viability incubated for 48 hrs by MTT assay; type: cell-based, J774.A1
How it was run: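 J774A.1 macrophages, 0.2 × 10^6 per well, incubated overnight at 37 °C in 5% CO2, then exposed to compounds in DMSO for 48 h, with DMSO dilutions as controls. Viability read by MTT formazan at 600 nm. CC50 = 50% viability reduction versus medium-only cells, from probit regression; three independent experiments.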

[6] = system: Leishmania donovani; experiment: Antileishmanial activity against Leishmania donovani MHOM/IN/80/Dd8 promastigotes harboring luciferase reporter gene infected in mouse J774 cells assessed as inhibition of amastigote growth incubated for 72 hrs by Steady-Glo luminescence assay; type: functional, organism-based; conditions: Leishmania donovani, MHOM/IN/80/Dd8, J774, 72 h; read-out: IC50
How it was run: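 J774A.1 mouse macrophages (2 × 10^5 per well, RPMI-1640 + 10% FCS, 37 °C CO2) infected after 24 h with stationary-phase luciferase-transgenic promastigotes at 1:10 macrophage:parasite; compounds in complete medium for 72 h at 37 °C. Medium swapped for PBS, Steady-Glo added, luminescence read; % inhibition vs untreated control RLU. IC50 by Probit log dose/response regression, three independent experiments.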

[7] = system: Leishmania amazonensis; experiment: Antileishmanial activity against intracellular amastigote stage of Leishmania amazonensis (IFLA/BR/1967/PH8 strain) assessed as reduction in parasite viability incubated for 24 hrs by Neubauer chamber cell counting method; type: functional, organism-based; conditions: IFLA/BR/1967/PH8, 24 h
[8] = system: Leishmania amazonensis; experiment: Antileishmanial activity against promastigote form of Leishmania amazonensis (IFLA/BR/1967/PH8 strain) assessed as reduction in parasite viability incubated for 72 hrs by MTT assay; type: functional, organism-based; conditions: IFLA/BR/1967/PH8, 72 h
[9] = system: Leishmania amazonensis; experiment: Antileishmanial activity against intracellular amastigote stage of Leishmania amazonensis; type: functional, organism-based
[10] = system: Leishmania amazonensis; experiment: Antileishmanial activity against promastigote form of Leishmania amazonensis; type: functional, organism-based
[11] = system: Leishmania donovani; experiment: as §1, with “50” for “30”, “ip” for “po”; type: functional; conditions: 168 h, time 7 day
How it was run: (§3)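 Male inbred golden hamsters, 40–45 g, infected with L. donovani. Animals with +1 infection on pre-treatment spleen biopsy randomized, five per group. Intraperitoneal dosing in a vehicle of 10% Tween-80/ethanol (70:30) in ddH2O, 10% final, began 2 days after biopsy and ran 5 consecutive days; vehicle-only controls. Giemsa-stained spleen biopsies taken on day 7 or 28; percentage inhibition computed from initial, treated and untreated-control amastigote counts.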

[12] = system: Leishmania donovani; experiment: as §1, with “50” for “30”, “ip” for “po”, “28” for “7”; type: functional; conditions: for inhibition in vivo at 50 mg/kg: 672 h, time 28 day; how it was run: as §3
[13] = system: Leishmania donovani; experiment: as §1, with “100” for “30”, “28” for “7”; type: functional; conditions: 672 h, time 28 day; how it was run: as §2
[14] = system: Leishmania donovani; experiment: as §1, with “100” for “30”; type: functional; conditions: 168 h, time 7 day; how it was run: as §2
[15] = AUC (0 to infinity) in golden hamster at 100 mg/kg, po measured upto 24 hrs by LC/MS-MS analysis; type: ADME, organism-based, Mesocricetus auratus; design: route oral, dose 100 mg/kg, time <=24; conditions: in vivo
How it was run: (§4)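 Male Syrian hamsters, three per group; single oral dose of 100 mg kg–1 as a suspension in 0.5% sodium carboxymethylcellulose. Plasma concentrations followed over 24 h by LC–MS/MS with electrospray ionization. Parameters derived by non-compartmental analysis; mean ± SD of n = 3.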

[16] = Half life in golden hamster at 100 mg/kg, po measured upto 24 hrs by LC/MS-MS analysis; type: ADME, organism-based, Mesocricetus auratus; conditions: in vivo; how it was run: as §4
[17] = Drug metabolism in golden hamster at 100 mg/kg, po measured upto 24 hrs by LC/MS-MS analysis; type: ADME, organism-based, Mesocricetus auratus; conditions: in vivo
[18] = MRT in golden hamster at 100 mg/kg, po measured upto 24 hrs by LC/MS-MS analysis; type: ADME, organism-based, Mesocricetus auratus; conditions: in vivo; how it was run: as §4
[19] = Cmax in golden hamster at 100 mg/kg, po measured upto 24 hrs by LC/MS-MS analysis; type: ADME, organism-based, Mesocricetus auratus; design: route oral, dose 100 mg/kg, time <=24; conditions: in vivo; how it was run: as §4
[20] = Tmax in golden hamster at 100 mg/kg, po measured upto 24 hrs by LC/MS-MS analysis; type: ADME, organism-based, Mesocricetus auratus; conditions: in vivo; how it was run: as §4

Row | Structure (SMILES) | IC50 [1] [µM] | selectivity ratio [2] | CC50 at 48 h [5] [µM] | IC50 [6] [µM] | inhibition in vivo at 50 mg/kg [11] [%] | inhibition in vivo at 50 mg/kg [12] [%] | other results
1 | CCCCCCCCCCCCCCCCOP(=O)([O-])OCC[N+](C)(C)C [MILTEFOSINE] | 2.52 | 5.76 | 53.3 | 9.25 | – | – | inhibition in vivo at 30 mg/kg [3]: 97.3%; inhibition in vivo at 30 mg/kg [4]: 98.4%
2 | O=[N+]([O-])c1ccc(-c2cc(-c3ccc(CCl)cc3)on2)o1 | – | – | – | – | – | – | IC50 [7]: 0.6 µM; IC50 [8]: 3.5 µM
3 | COc1cc(-c2cc(-c3cc(OC)c(OC)c(OC)c3)on2)cc(OC)c1OC | – | – | – | – | – | – | IC50 [9]: 2.9 µM; IC50 [10]: 18.3 µM
4 | COC(=O)c1c([N+](=O)[O-])noc1-c1cc2c(cc1[N+](=O)[O-])OCO2 | 0.67 | 6.51 | 113 | 17.4 | 36 | 71.2 | inhibition in vivo at 100 mg/kg [13]: 66%; inhibition in vivo at 100 mg/kg [14]: 48.4%
5 | COc1cc(-c2cc(-c3ccc4c(c3)OCO4)no2)cc(OC)c1OC | – | – | – | – | – | – | IC50 [9]: 2.9 µM; IC50 [10]: 18.3 µM
6 | COC(=O)c1c(NCCCCNc2ccnc3cc(Cl)ccc23)noc1-c1cc2c(cc1[N+](=O)[O-])OCO2 | 4.5 | 7.97 | 67.7 | 8.49 | 20 | 4.38 | –
7 | COC(=O)c1c(NCc2ccc(C(C)(C)C)cc2)noc1-c1cc2c(cc1[N+](=O)[O-])OCO2 | 2.14 | 14 | 7.49 | 0.54 | 71.1 | 28.6 | AUC(0-inf) [15]: 149 ng·h/mL; half-life [16]: 3.78 h; Drug metabolism [17]: Metabolite_Detected; inhibition in vivo at 100 mg/kg [13]: 12.7%; MRT [18]: 9.53 h; Cmax [19]: 15.4 ng/mL; inhibition in vivo at 100 mg/kg [14]: 69.5%; Tmax [20]: 3 h
8 | COC(=O)c1c(NCc2ccccc2)noc1-c1ccc([N+](=O)[O-])cc1 | 3.9 | 6.16 | 85.4 | 13.8 | 44 | 75.2 | –
9 | COC(=O)c1c([N+](=O)[O-])noc1-c1ccc(Cl)cc1Cl | 1.82 | 4.49 | 19.7 | 4.38 | 39.5 | 29 | –
10 | COC(=O)c1c(NCc2ccc(Cl)cc2)noc1-c1ccc(Cl)cc1Cl | 14.1 | 56.6 | 176 | 3.1 | 29.2 | – | inhibition ([12]; time 28.0 day): inactive
